The subject of one data set is Plasmodium falciparum. As to the kind of experiment: In vitro inhibition of Plasmodium falciparum. It counts as functional, organism-based. The procedure, abridged: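 [³H]-hypoxanthine incorporation assay on the Nigerian strain of P. falciparum, run as described in earlier work. IC₅₀ is the concentration giving 50% inhibition of incorporation.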
Another data set concerns Mus musculus. Description: In vivo effective dose against Plasmodium vinckei in mice (Mus musculus) after intraperitoneal administration of the compound. The data set is classed as functional. Particulars: ip. Summed up: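 Modified Peters 4-day suppressive test in female Swiss mice infected with P. vinckei petteri (279BY). Dosing was ip, once daily for 4 days. Controls received an equal volume of vehicle. Parasite growth was assessed on the day after the last treatment. ED₅₀ is the dose giving 50% growth inhibition relative to control.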

The nature of data set [1]: Ratio of LD50 to ED50 expressed as TI. The data set is classed as ADME. The following applies: mouse. Summed up: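 Therapeutic index calculated as LD50/ED50. ED50 came from a modified 4-day suppressive test against P. vinckei petteri (279BY) in female Swiss mice, dosed ip once daily for 4 days. It is the dose giving 50% inhibition of parasite growth versus vehicle-treated controls, read the day after the last dose. LD50 came from tolerance after ip administration in mice.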

The nature of data set [2]: Lethal dose against Plasmodium vinckei in mice (Mus musculus) after intraperitoneal administration. The data set is classed as toxicity. The following applies: in vivo, ip.

Compound `CCCCCCCCCCCC[n+]1csc(CCOC)c1C` gave an IC50 in the data set with Plasmodium falciparum of 75 nM.
In the case of `CCCCCCCCCCCC[n+]1csc(CCO)c1C`, in the data set with Plasmodium falciparum, the IC50 came out at 70 nM.
Same read-out and setting: the same measure for `c1ccc(-c2csc[n+]2CCCCCCCCCCCC[n+]2cscc2-c2ccccc2)cc1`: 1800 nM.
As to `CCN(CC)CCCC(C)Nc1ccnc2cc(Cl)ccc12` (stereo not drawn) [CHLOROQUINE], in the data set on Mus musculus, the ED50 came to 1.1 mg/kg.
In turn, `c1ccc2c(c1)sc[n+]2CCCCCCCCCCCC[n+]1csc2ccccc21` came in with a 50% inhibitory concentration (IC50) in the data set on Plasmodium falciparum of 2300 nM.
As for `COCCc1sc[n+](CCCCCCCCCCCCCCCC[n+]2csc(CCOC)c2C)c1C`, the IC50 in the data set with Plasmodium falciparum came to 1.1 nM.
As for `CCc1sc[n+](CCCCCCCCCCCC[n+]2csc(CC)c2C)c1C.[I-].[I-]`, the IC50 in the data set with Plasmodium falciparum came out at 1.6 nM. In the data set with Mus musculus, this compound showed an ED50 of 0.4 mg/kg.
For the compound `Cc1c(CCOCCCCCCOCCc2sc[n+](Cc3ccccc3)c2C)sc[n+]1Cc1ccccc1`, the IC50 in the data set with Plasmodium falciparum is 36 nM.
Turning to `Cc1c(CCO)sc[n+]1CCCCCCCCCCCC[n+]1csc(CCO)c1C.[I-].[I-]`, the midpoint of inhibition with Plasmodium falciparum, the IC50, lay at 2.25 nM. In addition, the TI in data set [1] is given as 5%. In data set [2], this compound gave an LD50 of 1.2 mg/kg. In the data set on Mus musculus, the ED50 amounted to 0.2 mg/kg.
In turn, `Cc1c(CCCl)sc[n+]1CCCCCCCCCCCC[n+]1csc(CCCl)c1C` yielded a half-maximal inhibitory concentration (IC50) in the data set on Plasmodium falciparum of 10 nM.
`Cc1c(CCO)sc[n+]1CCCCCCCC[n+]1csc(CCO)c1C` displayed an IC50 in the data set with Plasmodium falciparum of 362 nM.
Regarding `CC(=O)OCCc1sc[n+](CCCCCCCCCCCC[n+]2csc(CCOC(C)=O)c2C)c1C.[I-].[I-]`, in the data set with Plasmodium falciparum, half-maximal inhibition (IC50) was put at 3.1 nM. In the data set with Mus musculus, the 50% effect level (ED50) was put at a dose of 0.7 mg/kg.
`CCOC(=O)Cc1c(CCCCCCCCCCCCc2sc[n+](C)c2CC(=O)OCC)sc[n+]1C` yielded an IC50 in the data set with Plasmodium falciparum of 22 nM.
The same measure, in the same setting: to `Cc1c(CCOC(C)C)sc[n+]1CCCCCCCCCCCC[n+]1csc(CCOC(C)C)c1C` belongs 4.8 nM; to `CCOCCc1sc[n+](CCCCCCCCCCCC[n+]2csc(CCOCC)c2C)c1C`, 1.6 nM; to `Cc1c(CCOCCCCCCOCCc2sc[n+](C)c2C)sc[n+]1C`, 275 nM.
On the same count and under the same terms, to `Cc1c(CCO)sc[n+]1CCCCCCCCCC[n+]1csc(CCO)c1C` belongs 34 nM.
The compound `Cc1csc[n+]1CCCCCCCCCCCC[n+]1cscc1C.[I-].[I-]` gave an IC50 with Plasmodium falciparum of 3 nM. For the same compound, in the data set on Mus musculus, it took a dose of 2.6 mg/kg to reach the 50% effect level (ED50).
Turning to `COCCc1sc[n+](CCCCCCCCCCCC[n+]2csc(CCOC)c2C)c1C.[I-].[I-]`, the IC50 with Plasmodium falciparum came to 0.65 nM. Besides, the TI in data set [1] stood at 5%. In data set [2], this compound registered an LD50 of 1.2 mg/kg. The compound further showed an ED50 with Mus musculus of 0.14 mg/kg.
In the data set on Plasmodium falciparum, `COCCc1sc[n+](CCCCCCCC[n+]2csc(CCOC)c2C)c1C` came in with a half-inhibitory concentration (IC50) of 87.5 nM.
Same read-out and setting: the same measure for `COCCc1sc[n+](CCCCCCCCCC[n+]2csc(CCOC)c2C)c1C`: 8.9 nM.
In the case of `COC(=O)CCC(=O)OCCc1sc[n+](CCCCCCCCCCCC[n+]2csc(CCOC(=O)CCC(=O)OC)c2C)c1C.[I-].[I-]`, the IC50 in the data set on Plasmodium falciparum was found to be 5 nM. This compound showed an ED50 in the data set with Mus musculus of 3.1 mg/kg.
Taken in the same sequence, the figures for `C[N+]1(CCCCCCCCCCCCCCCC[N+]2(C)CCCC2)CCCC1.[Br-].[Br-]` were 0.65 nM and 0.22 mg/kg.
In the data set on Plasmodium falciparum, `COCCc1sc[n+](CCCCc2ccc(CCCC[n+]3csc(CCOC)c3C)cc2)c1C` had an IC50 of 5 nM.
In turn, `Cc1sc[n+](CCCCCCCCCCCC[n+]2csc(C)c2C)c1C.[I-].[I-]` registered an IC50 in the data set on Plasmodium falciparum of 1.5 nM. This compound also registered an ED50 with Mus musculus of 1 mg/kg.
For `CCOC(=O)Cc1c(CCCCCCCCCCCCc2sc[n+](Cc3ccccc3)c2CC(=O)OCC)sc[n+]1Cc1ccccc1`, the IC50 in the data set on Plasmodium falciparum is 250 nM.

In general, IC50 refers to the concentration needed to halve the response being measured. High values mean lower potency, low ones higher potency. A word on the ED50: it is the dose at which the effect has come halfway, by size or by number of responders. Lower therefore signals an effect at a small dose. For orientation: LD50 means the dose at which mortality reaches 50%. Low readings indicate a more toxic substance, high ones a less toxic substance.

The values above are taken from ChEMBL document CHEMBL1139517, “Mono- and bis-thiazolium salts have potent antimalarial activity” (J Med Chem, 2005).
